Compound activity from PubChem BioAssay.
The full list was thinned out, with hits kept by preference.
CHOP inhibitor = inhibitors of CHOP promoter induction, primary screen, cell-based, unfolded protein response, luciferase reporter | CHO-K1 CHOP-promoter luciferase, tunicamycin-induced, 15-18 h | inhibition, % at 10 µM | 220,000 tested, 3.8% active | AID 2732, 2010;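 active = compounds that reduced the stress-induced luciferase reporter signal by more than about 70% of percent inhibition, limit read from the data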;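 also: 0% = tunicamycin plus vehicle and 100% = wells without tunicamycin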
XBP1 UPR activ = activators of adaptive XBP1 UPR arm, primary screen, cell-based, CHO-XBP1 luciferase reporter, luminescence, uHTS. IRE1-XBP1 UPR activation; percent of tunicamycin response, DMSO as zero. activation, % at 20 µM. 330,000 tested, 0.33% active. AID 463104, 2010;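 active = versus positive control, 20 µM dose yields 30% or more activation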;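 also: 100% = tunicamycin at 10 µg/mL and 0% = DMSO only wells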
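incubation = overnight seeding at 37 °C, 6 h compound treatment at 37 °C | assay system = CHO-XBP1 cells stably carrying IRE1-XBP1-driven luciferase reporter | input = 1000 cells per well | detection = luciferase luminescence | dosing = single point, 20 µM final compound, 1% DMSO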
T cruzi inh = inhibitors of intracellular T. cruzi growth, primary screen, luminescence, NIH3T3 host cells. T. cruzi beta-gal in NIH3T3, 90 h. inhibition, % (test concentration not listed). 300,000 tested, 1.4% active. AID 1885, 2009;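 active = mean inhibition across valid replicates above about 55%, limit read from the data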;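 also: signal also drops with host cell toxicity which is not excluded here; 0% = plate median of DMSO wells and 100% = zero luminescence signal; higher percent means less beta-gal luminescence so fewer parasites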
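compound dosing = single 50 nL compound addition per well in DMSO | material = NIH/3T3 host cells with β-galactosidase reporter T. cruzi | input = 5,000 host fibroblasts per well | timing = ≥90 h infection period, 3 h prior cell attachment | read-out basis = percent inhibition of parasite-derived β-gal signal | detection = GalScreen β-gal luminescence, detergent lysis, 60 min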
UPR CHOP act = activators of apoptotic CHOP UPR arm, primary screen, cell-based, CHO-CHOP luciferase reporter, luminescence, uHTS; UPR activation; percent of tunicamycin response over DMSO baseline; activation, % at 10 µM; 330,000 tested, 0.34% active; AID 449763, 2010;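 active = at 10 µM dose, activation of 40% or more, normalized to positive control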;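 also: 100% = tunicamycin at 10 µg/mL and 0% = DMSO alone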
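Evaluation: % reporter activation, DMSO baseline versus tunicamycin full activation; System: CHO-CHOP luciferase reporter cell line; Input: 500 cells/well; Incubation: 6 h compound treatment, 37 °C; Measured by: Steady-Glo luciferase luminescence; Dosing: one dose, 10 µM in 0.5% DMSO; Buffer or medium: F12 medium, 10% FBS; Benchmarks: positive tunicamycin 10 µg/mL, negative DMSO alone.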
Lmaj promast = Leishmania major promastigote growth inhibition, primary screen | Leishmania major promastigotes, resazurin fluorescence viability | inhibition, % at 10 µM | 200,000 tested, 9% active; in the data active = inhibition above about 50%;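 also: promastigotes grown with compound for 44 hours at 28 °C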
Dynein cargo inh = inhibitors of GR-EGFP nuclear translocation, primary screen, dynein cargo transport inhibitor project, imaging, high-content, 3617.4 mouse cells | 220,000 tested, 0.47% active | z-score, hits read low | test concentration mostly 20 µM; stimulated with dexamethasone, 1 µM; stronger effect = lower value;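 active = plate z-score of nuclear minus cytoplasmic receptor signal below a set negative limit, without overly bright fluorescence or cell loss, cut at about -3.5 in these data, passing the limit was not always enough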;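 also: z-score of nuclear minus cytoplasmic ring GR-EGFP intensity difference per well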
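Also added: dexamethasone, 1.0 µM final. Medium: tet-free, stripped-serum medium. Detection: fixed, Hoechst-stained cells imaged at 10x for EGFP. Read-out: nuclear-to-cytoplasmic GR-EGFP distribution per well. Times: induction 48 h, compound 1 h, agonist 30 min.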
An asterisk follows results filed as active; . = no result shown.

SMILES	CHOP inhibitor	XBP1 UPR activ	T cruzi inh	UPR CHOP act	Lmaj promast	Dynein cargo inh
CC(C)(C)C(=O)NC1(C(F)(F)F)NC(=O)N(CCc2ccccc2)C1=O (stereo not drawn)	.	6.3	-1.9	0.9	.	.
COc1cc2nc(SCC(=O)NC3CC3)n(CCC3=CCCCC3)c(=O)c2cc1OC	.	.	.	.	-4.5	-0.669
OCC[C@@H]1C[C@H](O)[C@@H](O)[C@]2(CCc3ccccc3CO2)O1	.	-2.2	-14.2	-3.2	.	.
CCOc1cc(/C=N/NC(=O)COc2ccc(C)cc2)ccc1OC(=O)c1cccs1	33.6	0.3	-2.3	-0.5	1.5	0.291
Cc1cc2oc(C(=O)N(Cc3ccccc3)C3CCS(=O)(=O)C3)cc(=O)c2cc1Cl (stereo not drawn)	-27.8	-2.5	21.2	-0.9	50.2*	1.65
NS(=O)(=O)c1ccc(NS(=O)(=O)c2ccc(NC(=O)C3CC3)cc2)cc1	.	-4.6	-4.7	-0.6	.	.
Nc1nc(-c2ccc(Cl)cc2)c(S(=O)(=O)c2ccccc2)s1	-17.2	-0.8	9.8	1.4	5.8	1.68
Cc1nc(N2CCN(C(=O)c3ccco3)CC2)[nH]c(=O)c1C	.	-1.8	-6.1	3.3	.	.
Cc1ccc(Sc2ccc(NC(=O)CCN3C(=O)NC4(CCCC4)C3=O)cc2)c(C)c1	.	-2.1	.	-0.9	.	.
COc1ccccc1NS(=O)(=O)c1cc(NC(=O)c2[nH]c(C)c(C(C)=O)c2C)ccc1N1CCOCC1	-12.2	5.7	21.8	1.9	.	-0.73
O=C(COC(=O)CCSc1ccc(Cl)cc1)NCc1ccccc1	12.0	1.2	-27.0	0.0	60.1*	0.305
COc1cccc(N(C(=O)Cn2nnc(-c3ccc(C)cc3)n2)C(C(=O)NC(C)(C)C)c2c[nH]c3ccccc23)c1 (stereo not drawn)	42.3	-0.9	35.2	2.0	19.5	0.422
CCCCC1(CO)C(=O)N(c2ccccc2)N(c2ccccc2)C1=O	-13.2	-2.2	0.6	0.8	.	1.61
CC1=C(C(=O)Nc2ccccc2)C(c2cccc([N+](=O)[O-])c2)Nc2nc3ccccc3n21 (stereo not drawn)	46.9	-1.6	1.5	0.5	97.7*	-0.466
O=C(c1ccc(Br)s1)N1CCN(C/C=C/c2ccccc2)CC1	36.7	-2.3	11.0	0.1	25.3	-0.646
Cc1[nH]c2ccccc2c1C(=O)CN1CCN(C2CCCCC2)CC1	10.2	.	.	.	-3.7	-0.251
CC(C)(C)c1nnc(NC(=O)C2CC(=O)N(CCc3ccc(F)cc3)C2)s1 (stereo not drawn)	.	-1.7	4.3	-1.0	.	.
COC(=O)C1=C(N)OC2=C(C(=O)CC(C)(C)C2)C1c1cccnc1 (stereo not drawn)	7.1	-1.6	-7.9	5.7	50.5*	1.47
COc1ccc(-n2c(-c3ccc(Br)cc3)c[n+]3c2SC(C)C3)cc1 (stereo not drawn)	-25.2	-3.1	89.6*	-1.6	100.1*	-0.568
COC(=O)c1cc(C(=O)c2cccc(Cl)c2Cl)cn1C	65.4	2.6	8.7	-1.5	5.4	-0.426
CC1Cc2ccccc2N1C(=O)CSc1nnc2c(n1)[nH]c1ccc(F)cc12 (stereo not drawn)	48.4	1.2	1.3	-1.3	6.7	0.499
CCOc1ccc(NC(=O)c2cc3ccccc3cc2O)cc1	75.0*	2.9	11.8	3.8	.	-0.658
Cc1cc2ccccc2c(=O)n1CC(=O)NCC(=O)N1CCN(c2cccc(Cl)c2)CC1	89.2*	2.5	6.1	-0.7	-0.1	-1.89
O=C(c1ccc2ncsc2c1)N1CCN(c2ccccc2Cl)CC1	2.5	2.8	-6.5	2.1	38.0	0.692
COc1ccc(C)cc1N(CC(=O)NCCN1CCOCC1)S(=O)(=O)c1ccccc1	.	4.5	4.6	-0.2	.	.
SMILES	CHOP inhibitor	XBP1 UPR activ	T cruzi inh	UPR CHOP act	Lmaj promast	Dynein cargo inh
c1ccc(Nc2nc3ccccc3n3nnnc23)cc1	-13.3	6.3	3.8	8.1	16.6	-0.673
Cc1ccc(C)c(S(=O)(=O)N2CC(=O)N(CCc3ccccc3)C(=O)C2)c1	58.3	-0.4	-19.1	2.8	-8.7	-0.612
O=C1C(Cc2ccc(F)cc2)SC(=Nc2ccccc2)N1c1ccccc1 (stereo not drawn)	38.0	0.6	1.9	-0.1	40.7	-0.464
CC1=CC(C)(C)N=C(Nc2nc(C)c3cc(C)cc(C)c3n2)N1	13.4	-2.1	52.8	1.1	97.2*	-0.381
Cc1ccccc1Nc1c(-c2cccnc2)nc2ccc(Br)cn12	8.2	-3.8	33.3	-2.1	29.5	-0.759
Cc1cc(=O)oc2cc(OCC(=O)Nc3cccc(S(=O)(=O)N(C)C)c3)ccc12	20.8	-2.8	7.5	1.5	60.4*	0.233
COC(=O)COc1cccc(NC(=O)c2cccs2)c1	1.3	-0.1	-14.2	0.0	60.6*	-0.073
CSCCC(NS(=O)(=O)c1ccc(Cl)cc1)C(=O)OCc1c(Cl)cccc1Cl (stereo not drawn)	85.9*	-0.1	-5.0	-2.3	99.3*	-0.0739
Cc1ccc(CNC(=O)/C=C/c2ccc(S(=O)(=O)NCc3ccco3)cc2)cc1	41.8	0.1	-6.4	0.3	78.0*	0.652
COc1cc(/C=N/Nc2cc(C)nc(N)n2)ccc1O	.	6.3	-7.3	3.8	.	.
O=C(NCCN1CCOCC1)c1cnn2c(-c3ccccc3)cc(-c3ccccc3)nc12	16.3	1.4	20.5	-0.3	99.2*	-0.00933
Cn1cccc1Cc1nnc(SCC(=O)Nc2cccc(F)c2)n1-c1ccc(F)cc1	37.0	-2.1	-18.7	-0.2	3.6	-0.501
CN(C)S(=O)(=O)c1cccc(NC(=O)CNCC2CCCCC2)c1	8.5	-3.3	1.7	2.4	84.4*	1.21
COCCNCCCCOc1ccc(C)cc1[N+](=O)[O-]	17.2	-0.9	14.1	0.5	74.2*	-0.627
S=C(NC1CCCCC1)NC1CC2CCC(C1)N2Cc1ccccc1 (stereo not drawn)	21.6	3.3	15.8	-1.3	89.6*	0.0421
COc1ccc(C(=O)NCc2nnc(SCC(=O)N3CCc4ccccc43)n2Cc2ccccc2)cc1	50.5	-1.8	14.2	0.3	64.5*	-0.0551
Cc1ccc(C(=O)CSc2nnc(-c3c[nH]c4ccccc34)o2)cc1	94.8*	3.6	3.3	-2.6	-4.5	-0.532
COc1cc2c(cc1NC(=O)c1cc(-c3ccncc3)nc3ccccc13)oc1ccccc12	84.7*	0.4	48.9	-1.2	1.9	-0.726
FC(F)(F)c1cc(-c2ccccc2)nc(N2CCOCC2)n1	89.8*	-0.8	-3.5	-0.5	1.2	0.167
CC1Cc2ccccc2N1S(=O)(=O)c1cccc(C(=O)NCCCn2ccnc2)c1 (stereo not drawn)	16.1	-1.8	-8.1	-1.7	15.3	-0.113
CCCCN1C(=O)/C(=C/C=C2/CC(C)(C)CN2C)SC1=S	-32.3	4.4	17.5	4.8	58.5*	0.641
